In brackets after ≈: the same amount, converted by molar mass. Residues, ends and D or L forms follow the SMILES beside them.

As a reminder, the MIC is the lowest concentration found to suppress growth. Low values mean a more susceptible organism, high ones a less susceptible organism.

The subject of one data set is Staphylococcus aureus. The data set can be described thus: Antibacterial activity against Staphylococcus aureus ATCC 6538 by microdilution method. Type of data set: functional. In outline:
(§1)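 Modified microdilution method. For the resin conjugates, the amount added to the medium volume was based on the total peptide quantity bound to the resin, as calculated by Fmoc titration.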
For orientation: Dilution methods test growth across graded concentrations, often in twofold steps.

Another data set deals with Micrococcus luteus. As to the kind of experiment: Antibacterial activity against Micrococcus luteus ATCC 9341 by microdilution method. Type of data set: functional. The gist of the method:
as §1

In a further data set the test system is Pseudomonas aeruginosa. The data set can be described thus: Antibacterial activity against Pseudomonas aeruginosa ATCC 9027 by microdilution method. Type of data set: functional. In outline: as §1
The test system of the next data set is Escherichia coli. The data set can be described thus: Antibacterial activity against Escherichia coli ATCC 25922 by microdilution method. Type of data set: functional. In outline:
as §1

Data set [1] is described as follows: Cytotoxicity against human erythrocytes assessed as hemolysis. Type of data set: cell-based. The following applies: erythrocyte.

As to `CC(C)[C@H](NC(=O)[C@H](CCCCN)NC(=O)[C@@H](NC(=O)[C@H](CCCCN)NC(=O)[C@H](Cc1ccccc1)NC(=O)[C@H](CCCCN)NC(=O)[C@@H](NC(=O)[C@H](CCCCN)NC(=O)[C@@H](N)Cc1ccccc1)C(C)C)C(C)C)C(=O)N[C@@H](CCCCN)C(N)=O` (H-FKVKFKVKVK-NH2), the MIC worked out at 1.56 µg/mL (≈ 1.25 µM) with Staphylococcus aureus, 3.12 µg/mL (≈ 2.5 µM) in the data set on Micrococcus luteus, 6.25 µg/mL (≈ 5 µM) with Pseudomonas aeruginosa and 3.12 µg/mL (≈ 2.5 µM) in the data set on Escherichia coli. For the same compound, the Activity entry in data set [1] is “Not Active”.
On to `CC(C)[C@H](NC(=O)[C@H](CCCCN)NC(=O)[C@H](CCCCN)NC(=O)[C@H](CCCCN)NC(=O)[C@H](CCCCN)NC(=O)[C@H](CCCCN)NC(=O)[C@@H](NC(=O)[C@@H](NC(=O)[C@@H](N)Cc1ccccc1)C(C)C)C(C)C)C(=O)N[C@@H](Cc1ccccc1)C(N)=O` (H-FVVKKKKKVF-NH2), for which the MIC against Staphylococcus aureus, in the data set on Micrococcus luteus, with Pseudomonas aeruginosa and against Escherichia coli was above 400 µg/mL each time.
`CC[C@H](C)[C@H](NC(=O)CN)C(=O)NCC(=O)N[C@@H](CCCCN)C(=O)N[C@@H](Cc1ccccc1)C(=O)N[C@@H](CC(C)C)C(=O)N[C@@H](Cc1c[nH]cn1)C(=O)N[C@@H](CO)C(=O)N[C@@H](C)C(=O)N[C@@H](CCCCN)C(=O)N[C@@H](CCCCN)C(=O)N[C@@H](Cc1ccccc1)C(=O)NCC(=O)N[C@@H](CCCCN)C(=O)N[C@@H](C)C(=O)N[C@@H](Cc1ccccc1)C(=O)N[C@H](C(=O)NCC(=O)N[C@@H](CCC(=O)O)C(=O)N[C@H](C(=O)N[C@@H](CCSC)C(=O)N[C@@H](CC(N)=O)C(=O)N[C@@H](CO)C(=O)O)[C@@H](C)CC)C(C)C` [MAGAININ 2] (H-GIGKFLHSAKKFGKAFVGEIMNS-OH): the MIC in the data set on Staphylococcus aureus was 50 µg/mL (≈ 20.3 µM); against Micrococcus luteus, 50 µg/mL (≈ 20.3 µM); with Pseudomonas aeruginosa, 25 µg/mL (≈ 10.1 µM); with Escherichia coli, 50 µg/mL (≈ 20.3 µM).

These data come from ChEMBL document CHEMBL1140458, “Design and synthesis of novel antibacterial peptide-resin conjugates” (Bioorg Med Chem Lett, 2007).
